Reference: ChEMBL document CHEMBL1153277 (Bioorg Med Chem Lett, 2009)

How the values were obtained:
[1] = target: Neuronal acetylcholine receptor subunit alpha-7 (Homo sapiens, UniProt P36544); assay: Agonist activity at human recombinant alpha7 nAChR expressed in rat GH3 cells by calcium influx assay; type: functional, cell-based
In short: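 GH3 cells recombinantly expressing human α7 nAChR; agonist activity. Each compound run in duplicate. EC50 taken from individual 8-point concentration-response curves and expressed as pEC50, with Emax given in %.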

Homo sapiens [2] = species: Homo sapiens; assay: Selectivity for human alpha3beta4 nAChR over human alpha7 nAChR
[3] = target: Neuronal acetylcholine receptor; alpha3/beta4 (Homo sapiens, UniProt P30926+P32297); assay: Antagonist activity at human alpha3beta4 nAChR expressed in HEK293 cells by calcium influx assay; type: functional, cell-based
Sequence of Neuronal acetylcholine receptor; alpha3/beta4 (P30926 whole entry): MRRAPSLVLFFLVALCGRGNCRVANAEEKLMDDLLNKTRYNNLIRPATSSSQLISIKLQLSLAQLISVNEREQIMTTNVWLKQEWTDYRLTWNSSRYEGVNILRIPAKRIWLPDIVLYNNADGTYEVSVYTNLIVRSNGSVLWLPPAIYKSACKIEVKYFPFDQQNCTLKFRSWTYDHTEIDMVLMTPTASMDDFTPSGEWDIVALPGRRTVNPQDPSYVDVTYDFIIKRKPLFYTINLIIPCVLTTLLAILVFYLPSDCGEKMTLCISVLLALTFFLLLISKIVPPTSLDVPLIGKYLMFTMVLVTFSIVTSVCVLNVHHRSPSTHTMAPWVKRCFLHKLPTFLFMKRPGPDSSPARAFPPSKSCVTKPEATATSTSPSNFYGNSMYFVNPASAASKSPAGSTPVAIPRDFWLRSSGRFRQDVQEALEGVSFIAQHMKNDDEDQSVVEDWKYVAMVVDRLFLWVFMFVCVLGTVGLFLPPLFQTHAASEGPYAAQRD
Sequence of Neuronal acetylcholine receptor; alpha3/beta4 (P32297 whole entry): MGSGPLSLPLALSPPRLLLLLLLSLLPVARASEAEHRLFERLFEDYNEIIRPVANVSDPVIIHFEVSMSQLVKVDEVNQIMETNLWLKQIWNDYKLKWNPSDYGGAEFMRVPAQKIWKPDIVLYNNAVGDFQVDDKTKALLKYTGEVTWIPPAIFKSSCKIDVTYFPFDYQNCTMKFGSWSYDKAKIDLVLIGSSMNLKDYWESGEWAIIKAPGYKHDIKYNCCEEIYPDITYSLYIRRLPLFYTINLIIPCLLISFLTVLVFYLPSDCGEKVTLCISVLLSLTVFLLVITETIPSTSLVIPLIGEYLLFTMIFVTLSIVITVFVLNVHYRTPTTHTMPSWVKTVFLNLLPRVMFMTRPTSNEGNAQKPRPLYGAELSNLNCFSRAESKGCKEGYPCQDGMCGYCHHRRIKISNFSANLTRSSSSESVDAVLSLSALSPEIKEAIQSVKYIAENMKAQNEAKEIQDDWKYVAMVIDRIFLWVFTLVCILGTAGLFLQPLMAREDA

[4] = target: Neuronal acetylcholine receptor; alpha4/beta2 (Homo sapiens, UniProt P17787+P43681); assay: Antagonist activity at human alpha4beta2 nAChR expressed in HEK293 cells by calcium influx assay; type: functional, cell-based
Sequence of Neuronal acetylcholine receptor; alpha4/beta2 (P17787 whole entry): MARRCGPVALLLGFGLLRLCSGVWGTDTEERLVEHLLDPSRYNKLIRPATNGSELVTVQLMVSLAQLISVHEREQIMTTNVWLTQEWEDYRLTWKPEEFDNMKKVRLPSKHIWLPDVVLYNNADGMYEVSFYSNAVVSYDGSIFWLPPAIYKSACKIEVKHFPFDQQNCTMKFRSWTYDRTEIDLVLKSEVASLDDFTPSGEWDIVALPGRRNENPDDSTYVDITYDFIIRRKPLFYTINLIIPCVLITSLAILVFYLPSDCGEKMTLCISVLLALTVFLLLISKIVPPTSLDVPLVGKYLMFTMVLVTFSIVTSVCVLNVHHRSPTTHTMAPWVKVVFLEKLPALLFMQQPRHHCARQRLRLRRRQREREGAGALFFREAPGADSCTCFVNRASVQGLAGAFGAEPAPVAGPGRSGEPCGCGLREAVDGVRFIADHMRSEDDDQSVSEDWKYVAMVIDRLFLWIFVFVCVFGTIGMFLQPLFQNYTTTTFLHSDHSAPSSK
Sequence of Neuronal acetylcholine receptor; alpha4/beta2 (P43681 whole entry): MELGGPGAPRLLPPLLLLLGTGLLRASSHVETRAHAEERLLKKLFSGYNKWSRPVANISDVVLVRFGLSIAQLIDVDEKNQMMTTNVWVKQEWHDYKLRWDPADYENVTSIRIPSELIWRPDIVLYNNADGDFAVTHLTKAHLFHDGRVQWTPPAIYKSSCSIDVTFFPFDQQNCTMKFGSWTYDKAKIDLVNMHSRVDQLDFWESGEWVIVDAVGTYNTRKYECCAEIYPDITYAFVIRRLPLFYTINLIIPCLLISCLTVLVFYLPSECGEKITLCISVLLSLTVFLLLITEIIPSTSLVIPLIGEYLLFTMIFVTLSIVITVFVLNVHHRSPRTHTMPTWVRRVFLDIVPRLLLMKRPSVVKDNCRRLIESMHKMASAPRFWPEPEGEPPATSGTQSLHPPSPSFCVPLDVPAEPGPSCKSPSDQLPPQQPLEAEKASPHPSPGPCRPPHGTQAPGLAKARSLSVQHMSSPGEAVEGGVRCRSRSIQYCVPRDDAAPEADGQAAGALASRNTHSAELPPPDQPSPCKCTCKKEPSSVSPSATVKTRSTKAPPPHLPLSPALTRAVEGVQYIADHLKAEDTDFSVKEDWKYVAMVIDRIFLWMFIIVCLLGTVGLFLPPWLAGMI

[5] = target: Acetylcholine receptor; alpha1/beta1/delta/gamma (Homo sapiens, UniProt P02708+P07510+P11230+Q07001); assay: Antagonist activity at human alpha-1-beta-1-gamma-delta nAChR expressed in human TE671 cells by calcium influx assay; type: functional, cell-based, TE-671
Sequence of Acetylcholine receptor; alpha1/beta1/delta/gamma (P02708 whole entry): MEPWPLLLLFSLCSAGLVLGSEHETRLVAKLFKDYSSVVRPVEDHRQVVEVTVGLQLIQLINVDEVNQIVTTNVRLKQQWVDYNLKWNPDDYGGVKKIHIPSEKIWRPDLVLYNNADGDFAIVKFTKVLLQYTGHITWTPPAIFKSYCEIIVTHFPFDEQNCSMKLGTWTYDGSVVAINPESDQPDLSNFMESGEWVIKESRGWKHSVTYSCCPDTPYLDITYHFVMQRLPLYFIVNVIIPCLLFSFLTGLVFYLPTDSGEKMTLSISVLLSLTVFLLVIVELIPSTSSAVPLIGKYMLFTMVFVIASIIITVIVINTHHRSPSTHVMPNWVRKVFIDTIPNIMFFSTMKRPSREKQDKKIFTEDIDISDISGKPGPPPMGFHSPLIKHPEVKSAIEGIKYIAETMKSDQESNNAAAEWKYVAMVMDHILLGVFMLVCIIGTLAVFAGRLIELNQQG
Sequence of Acetylcholine receptor; alpha1/beta1/delta/gamma (P07510 whole entry): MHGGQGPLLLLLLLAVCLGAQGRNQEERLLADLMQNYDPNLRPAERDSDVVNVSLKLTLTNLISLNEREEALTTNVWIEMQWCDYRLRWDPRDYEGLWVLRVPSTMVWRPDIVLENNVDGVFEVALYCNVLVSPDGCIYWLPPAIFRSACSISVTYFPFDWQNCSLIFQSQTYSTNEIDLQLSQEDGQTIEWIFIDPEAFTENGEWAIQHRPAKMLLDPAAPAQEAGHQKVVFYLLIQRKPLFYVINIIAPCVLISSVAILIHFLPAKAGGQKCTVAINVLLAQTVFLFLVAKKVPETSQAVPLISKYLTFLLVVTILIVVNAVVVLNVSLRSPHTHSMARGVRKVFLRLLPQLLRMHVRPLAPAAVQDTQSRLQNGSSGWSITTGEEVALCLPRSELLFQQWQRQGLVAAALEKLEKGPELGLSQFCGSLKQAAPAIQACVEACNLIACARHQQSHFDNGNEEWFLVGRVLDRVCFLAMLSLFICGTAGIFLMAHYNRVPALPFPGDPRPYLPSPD
Sequence of Acetylcholine receptor; alpha1/beta1/delta/gamma (P11230 whole entry): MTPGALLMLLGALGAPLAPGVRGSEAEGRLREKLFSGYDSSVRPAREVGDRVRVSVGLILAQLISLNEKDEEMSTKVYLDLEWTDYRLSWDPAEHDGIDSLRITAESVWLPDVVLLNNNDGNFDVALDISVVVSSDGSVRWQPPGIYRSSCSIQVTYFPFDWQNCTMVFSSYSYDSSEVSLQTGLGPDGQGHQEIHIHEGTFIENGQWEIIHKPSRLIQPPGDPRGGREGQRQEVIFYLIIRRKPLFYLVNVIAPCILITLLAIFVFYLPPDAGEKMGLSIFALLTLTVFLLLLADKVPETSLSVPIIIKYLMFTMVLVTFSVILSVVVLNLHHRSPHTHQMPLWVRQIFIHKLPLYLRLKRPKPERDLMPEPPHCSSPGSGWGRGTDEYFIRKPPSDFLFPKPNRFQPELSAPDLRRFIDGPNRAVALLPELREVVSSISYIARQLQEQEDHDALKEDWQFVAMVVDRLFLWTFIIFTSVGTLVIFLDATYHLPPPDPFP
Sequence of Acetylcholine receptor; alpha1/beta1/delta/gamma (Q07001 whole entry): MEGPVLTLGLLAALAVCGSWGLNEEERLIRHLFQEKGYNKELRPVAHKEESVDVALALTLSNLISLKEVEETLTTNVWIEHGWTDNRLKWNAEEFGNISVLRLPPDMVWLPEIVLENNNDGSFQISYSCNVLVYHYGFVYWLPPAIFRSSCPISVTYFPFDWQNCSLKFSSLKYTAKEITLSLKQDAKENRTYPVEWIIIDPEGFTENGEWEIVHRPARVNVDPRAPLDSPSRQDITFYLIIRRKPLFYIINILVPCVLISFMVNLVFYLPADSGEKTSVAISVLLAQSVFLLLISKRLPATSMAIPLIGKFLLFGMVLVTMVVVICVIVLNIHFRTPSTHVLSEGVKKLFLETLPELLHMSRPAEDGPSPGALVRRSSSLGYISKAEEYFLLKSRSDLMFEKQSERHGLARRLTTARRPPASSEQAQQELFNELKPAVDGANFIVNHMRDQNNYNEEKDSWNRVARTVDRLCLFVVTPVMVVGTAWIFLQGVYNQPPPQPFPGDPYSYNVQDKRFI

[6] = target: T1, 5-hydroxytryptamine receptor 3A (Homo sapiens, UniProt P46098); assay: Antagonist activity at human 5HT3 receptor by calcium influx assay; type: functional
T1 sequence (P46098 whole entry): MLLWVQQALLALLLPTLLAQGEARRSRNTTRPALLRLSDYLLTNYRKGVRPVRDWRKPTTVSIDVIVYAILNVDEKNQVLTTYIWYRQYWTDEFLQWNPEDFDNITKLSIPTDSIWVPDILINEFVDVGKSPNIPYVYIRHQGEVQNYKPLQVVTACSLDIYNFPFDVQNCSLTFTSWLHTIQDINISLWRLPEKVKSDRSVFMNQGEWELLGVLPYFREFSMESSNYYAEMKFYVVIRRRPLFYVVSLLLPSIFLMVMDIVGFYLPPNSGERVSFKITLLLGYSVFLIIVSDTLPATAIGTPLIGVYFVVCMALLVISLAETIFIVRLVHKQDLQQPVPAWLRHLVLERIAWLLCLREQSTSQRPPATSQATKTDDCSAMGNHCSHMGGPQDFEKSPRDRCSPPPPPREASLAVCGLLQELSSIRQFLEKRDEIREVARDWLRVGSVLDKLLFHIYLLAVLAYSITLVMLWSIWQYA

Homo sapiens [7] = species: Homo sapiens; assay: Selectivity for human alpha4beta2 nAChR over human alpha7 nAChR
Homo sapiens [8] = species: Homo sapiens; assay: Selectivity for human alpha-1-beta-1-gamma-delta nAChR over human alpha7 nAChR
Homo sapiens [9] = species: Homo sapiens; assay: Selectivity for human 5HT3 receptor over human alpha7 nAChR
[10] = Octanol-water partition coefficient, log P of the compound; type: physicochemical
[11] = Metabolic stability in mouse liver microsomes assessed as hepatic extraction ratio; type: ADME, Microsome; settings: read-out: Activity
In short: (§1)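 Compound incubated with mouse or human liver microsomes. In vitro hepatic extraction ratio reported as % compound depleted at the end of the experiment; half-life also given.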

[12] = Metabolic stability in human liver microsomes assessed as hepatic extraction ratio; type: ADME, Microsome; settings: read-out: Activity; in short: as §1
Brain [13] = assay: Drug level in DBA/2 mouse brain at 30 umol/kg, po after 1 hr; type: ADME, organism-based; settings: in vivo
In short: (§2)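 Mice (n = 6) dosed 30 µmol/kg po. Brain and plasma levels measured at 1 h and 4 h after dosing, reported as pmol/g.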

Mus musculus [14] = assay: Plasma concentration in DBA/2 mouse at 30 umol/kg, po after 1 hr; type: ADME, organism-based; settings: in vivo; in short: as §2
Brain [15] = assay: Drug level in DBA/2 mouse brain at 30 umol/kg, po after 4 hrs; type: ADME, organism-based; settings: in vivo; in short: as §2
Mus musculus [16] = assay: Plasma concentration in DBA/2 mouse at 30 umol/kg, po after 4 hrs; type: ADME, organism-based; settings: in vivo; in short: as §2

Sequence of Neuronal acetylcholine receptor subunit alpha-7 (P36544 whole entry): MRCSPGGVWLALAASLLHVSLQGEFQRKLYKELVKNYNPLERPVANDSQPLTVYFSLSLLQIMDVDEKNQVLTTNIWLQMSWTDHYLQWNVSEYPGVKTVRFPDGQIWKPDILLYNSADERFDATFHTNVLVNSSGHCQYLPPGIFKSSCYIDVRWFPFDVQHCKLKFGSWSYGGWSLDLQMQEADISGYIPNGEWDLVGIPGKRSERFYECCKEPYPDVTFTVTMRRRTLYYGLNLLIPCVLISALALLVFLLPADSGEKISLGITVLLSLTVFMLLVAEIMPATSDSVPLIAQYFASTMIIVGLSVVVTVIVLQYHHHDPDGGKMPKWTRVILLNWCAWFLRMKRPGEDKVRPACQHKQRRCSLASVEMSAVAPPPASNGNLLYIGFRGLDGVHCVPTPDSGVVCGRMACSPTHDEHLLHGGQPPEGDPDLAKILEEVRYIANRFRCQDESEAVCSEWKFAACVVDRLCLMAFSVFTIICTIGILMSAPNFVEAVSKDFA

| Compound | EC50 [1] [µM] | Emax [1] [%] | other results |
| --- | --- | --- | --- |
| Cc1ccccc1C#C[C@@H]1C[C@H](CN2CCCCC2)C(=O)N1C (relative stereo) | 0.0158 | 83 | Ratio (Homo sapiens [2]): 104 |
| Cc1cc([C@@H]2C[C@H](CN3CCCCC3)C(=O)N2C)sc1-c1ccccc1Cl (relative stereo) | 0.631 | 81 |  |
| CN1C(=O)[C@@H](CN2CCCCC2)C[C@H]1c1ccccc1Cl | 0.794 | 89 |  |
| CN1C(=O)[C@@H](CN2CCCCC2)C[C@H]1c1ccc(-c2ccccc2Cl)cc1 (relative stereo) | 0.126 | 62 | Ratio (Homo sapiens [2]): 3 |
| CN1C(=O)[C@@H](CN2CCCCC2)C[C@H]1c1nc(-c2ccccc2Cl)c[nH]1 (relative stereo) | 1.26 | 61 |  |
| CN1C(=O)[C@@H](CN2CCCCC2)C[C@H]1c1ccc(C2CCCCC2)cc1 (relative stereo) | 0.316 | 60 |  |
| CN1C(=O)[C@@H](CN2CCCCC2)C[C@H]1c1cccc(Cl)c1 (relative stereo) | 1 | 102 |  |
| CN1C(=O)[C@@H](CN2CCCCC2)C[C@H]1C#Cc1ccccc1Cl | 0.0251 | 89 | Ratio (Homo sapiens [2]): 52 |
| Clc1ccc([C@@H]2C[C@H]3CC[C@@H]2N3)cn1 [(+)-EPIBATIDINE] | 0.0398 | 100 |  |
| CN1C(=O)[C@@H](CN2CCCCC2)C[C@H]1C#Cc1ccc2c(ccn2C)c1 (relative stereo) | 0.00794 | 100 | Ratio (Homo sapiens [2]): 111; IC50 [3]: 1 µM; IC50 [4]: 2 µM; IC50 [5]: 3.98 µM; IC50 [6]: 25.1 µM; Ratio (Homo sapiens [7]): 232; Ratio (Homo sapiens [8]): 431; Ratio (Homo sapiens [9]): 3220 |
| CN1CCC[C@H]1c1cccnc1 |  | 100 |  |
| CN1C(=O)[C@@H](CN2CCCCC2)C[C@H]1c1ccc(C2CCCC2)cc1 (relative stereo) | 0.316 | 28 |  |
| COc1ccc([C@@H]2C[C@H](CN3CCCCC3)C(=O)N2C)cc1 (relative stereo) | 1.26 | 124 |  |
| CN1C(=O)[C@@H](CN2CCCCC2)C[C@H]1c1nc(-c2ccccc2Cl)cn1C (relative stereo) | 0.631 | 47 |  |
| CN1C(=O)[C@@H](CN2CCCCC2)C[C@H]1c1ccc(-c2ccccc2F)cc1 (relative stereo) | 0.316 | 47 |  |
| CN1C(=O)[C@@H](CN2CCCCC2)C[C@H]1C#Cc1ccc2occc2c1 (relative stereo) | 0.00794 | 90 | Ratio (Homo sapiens [2]): 123; IC50 [3]: 0.794 µM; IC50 [4]: 5.01 µM; IC50 [5]: 100 µM; IC50 [6]: 100 µM; Ratio (Homo sapiens [7]): 660; Ratio (Homo sapiens [8]): 17000; Ratio (Homo sapiens [9]): 17000; logP [10]: 3.9; hepatic extraction ratio [11]: 0.67; hepatic extraction ratio [12]: 0.68; Drug uptake (Brain [13]): 6533 pmol/g; Cp (Mus musculus [14]): 1001 pmol/g; Drug uptake (Brain [15]): 3676 pmol/g; Cp (Mus musculus [16]): 544 pmol/g |
| COc1cccc([C@@H]2C[C@H](CN3CCCC3)C(=O)N2C)c1 (relative stereo) | 7.94 | 80 |  |
| Cc1ccc([C@@H]2C[C@H](CN3CCCCC3)C(=O)N2C)cc1 (relative stereo) | 0.631 | 114 |  |
| CN1C(=O)[C@@H](CN2CCCCC2)C[C@H]1c1ccc(-c2ccccc2Cl)s1 (relative stereo) | 0.0316 | 79 | Ratio (Homo sapiens [2]): 26 |
| O=C1NC[C@@]2(CN3CCC2CC3)O1 | 0.398 | 104 |  |
| CN1C(=O)[C@@H](CN2CCCCC2)C[C@H]1c1cnc(-c2ccccc2Cl)s1 (relative stereo) | 0.0251 | 89 | Ratio (Homo sapiens [2]): 14 |
| CN1C(=O)[C@@H](CN2CCCCC2)C[C@H]1c1ccc(Br)cc1 (relative stereo) | 0.631 | 89 |  |
| COc1ccccc1[C@@H]1C[C@H](CN2CCCCC2)C(=O)N1C (relative stereo) | 1.26 | 107 |  |
| CN1C(=O)[C@@H](CN2CCCCCC2)C[C@H]1c1ccccc1Cl (relative stereo) | 2 | 82 |  |
| CN1C(=O)[C@@H](CN2CCCCC2)C[C@H]1c1ccc(-c2ccccc2)cc1 | 1.26 | 61 |  |
| COc1cccc([C@@H]2C[C@H](CN3CCCCC3)C(=O)N2C)c1 (relative stereo) | 1.26 | 128 |  |
| CN1C(=O)[C@@H](CN2CCCCC2)C[C@H]1c1ccc(Cl)cc1 (relative stereo) | 1 | 110 |  |
| COc1ccc(/C=C2\CCCN=C2c2cccnc2)c(OC)c1 [GTS-21] | 2 | 71 |  |
| CN1C(=O)[C@@H](CN2CCCCC2)C[C@H]1C#Cc1ccc2c(c1)CCO2 (relative stereo) | 0.00794 | 80 | Ratio (Homo sapiens [2]): 154; IC50 [3]: 1 µM; IC50 [4]: 10 µM; IC50 [5]: 6.31 µM; IC50 [6]: 50.1 µM; Ratio (Homo sapiens [7]): 1260; Ratio (Homo sapiens [8]): 773; Ratio (Homo sapiens [9]): 5390 |
